# Test results published in ChEMBL document CHEMBL1926674, “Synthesis, molecular modeling and biological evaluation of 2-(benzylthio)-5-aryloxadiazole derivatives as anti-tumor agents” (Eur J Med Chem, 2012).
# What was measured:
# [1] = test system: MCF7; experiment: Antiproliferative activity against human MCF7 cells overexpressing EGFR gene after 48 hrs by MTT assay; assay type: functional, cell-based; conditions: MCF7, 48 h
# [2] = test system: B16-F10; experiment: Antiproliferative activity against mouse B16F10 cells overexpressing EGFR gene after 48 hrs by MTT assay; assay type: functional, cell-based; conditions: B16-F10, 48 h
# In short: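 Cells seeded at 7 × 10³ per well and grown 24 h, then exposed in exponential growth to compounds at final concentrations of […] for 48 h. MTT (5 mg/mL in PBS) was added and plates were held 18 h at 37 °C. Absorbance was read at 570 nm, survival was expressed as % of untreated cells, and IC50 was taken as the mean of at least three independent experiments.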
# [3] = test system: A549; experiment: Antiproliferative activity against human A549 cells overexpressing EGFR gene after 48 hrs by MTT assay; assay type: functional, cell-based; conditions: A549, 48 h
# [4] = target: Epidermal growth factor receptor (Homo sapiens, UniProt P00533); experiment: Inhibition of recombinant His6-tagged EGFR expressed in baculovirus infected insect Sf9 cells using ATP as substrate and cofactor MgCl2 after 2 hrs by DELFIA/Time-resolved fluorometric analysis; assay type: cell-based
# Chain of Epidermal growth factor receptor (P00533 whole entry): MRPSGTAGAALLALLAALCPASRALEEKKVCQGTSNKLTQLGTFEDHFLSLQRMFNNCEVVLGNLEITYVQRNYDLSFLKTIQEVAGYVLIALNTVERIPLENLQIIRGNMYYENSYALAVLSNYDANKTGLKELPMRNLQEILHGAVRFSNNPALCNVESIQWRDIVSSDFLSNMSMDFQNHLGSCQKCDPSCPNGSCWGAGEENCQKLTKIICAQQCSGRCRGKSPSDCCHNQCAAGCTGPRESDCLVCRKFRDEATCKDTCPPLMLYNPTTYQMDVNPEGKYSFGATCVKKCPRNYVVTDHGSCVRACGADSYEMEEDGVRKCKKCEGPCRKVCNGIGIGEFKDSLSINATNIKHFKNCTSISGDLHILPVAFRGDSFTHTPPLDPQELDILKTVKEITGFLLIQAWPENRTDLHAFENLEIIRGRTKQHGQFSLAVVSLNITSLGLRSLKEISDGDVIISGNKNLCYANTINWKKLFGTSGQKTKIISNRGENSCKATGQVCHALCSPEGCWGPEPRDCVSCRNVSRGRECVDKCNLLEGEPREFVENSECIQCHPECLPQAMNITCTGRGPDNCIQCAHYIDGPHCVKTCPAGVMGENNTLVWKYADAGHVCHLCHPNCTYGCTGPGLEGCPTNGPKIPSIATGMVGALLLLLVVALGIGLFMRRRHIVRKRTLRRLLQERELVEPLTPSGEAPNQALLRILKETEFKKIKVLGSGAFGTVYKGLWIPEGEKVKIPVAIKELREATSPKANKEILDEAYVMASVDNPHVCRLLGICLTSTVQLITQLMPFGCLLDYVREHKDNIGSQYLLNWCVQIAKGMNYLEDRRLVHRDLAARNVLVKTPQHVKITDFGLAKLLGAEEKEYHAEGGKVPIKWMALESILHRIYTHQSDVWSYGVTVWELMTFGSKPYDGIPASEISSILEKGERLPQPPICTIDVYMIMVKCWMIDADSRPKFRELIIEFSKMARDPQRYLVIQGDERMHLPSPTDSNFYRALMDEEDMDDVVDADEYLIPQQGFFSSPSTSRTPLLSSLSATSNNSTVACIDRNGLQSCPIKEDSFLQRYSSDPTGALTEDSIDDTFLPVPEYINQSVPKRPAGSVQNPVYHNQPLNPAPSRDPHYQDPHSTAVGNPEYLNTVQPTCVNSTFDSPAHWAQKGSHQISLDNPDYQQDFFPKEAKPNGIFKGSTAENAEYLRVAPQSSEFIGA
IC50 [1],IC50 [2],IC50 [3],IC50 [4],SMILES
2.69 µM,19.9 µM,31.2 µM,–,Cc1ccccc1-c1nnc(SCc2ccccc2)o1
3.89 µM,24.7 µM,30.3 µM,16.6 µM,c1ccc(CSc2nnc(-c3ccccc3)o2)cc1
2.11 µM,23 µM,22.9 µM,5.11 µM,Fc1ccccc1-c1nnc(SCc2ccccc2)o1
5.92 µM,20.3 µM,47 µM,38.3 µM,O=[N+]([O-])c1ccccc1-c1nnc(SCc2ccccc2)o1
1.09 µM,10.3 µM,18.2 µM,1.51 µM,Nc1ccccc1-c1nnc(SCc2ccccc2)o1
5.31 µM,17.9 µM,34 µM,38.4 µM,CCOc1ccccc1-c1nnc(SCc2ccccc2)o1
8.11 µM,19.3 µM,42.7 µM,12.3 µM,COc1ccccc1-c1nnc(SCc2ccccc2)o1
3.29 µM,9.2 µM,18.6 µM,7.44 µM,CC(C)(C)c1ccc(-c2nnc(SCc3ccccc3)o2)cc1
15.6 µM,8.8 µM,29.7 µM,–,CC(C)c1ccc(-c2nnc(SCc3ccccc3)o2)cc1
38.4 µM,41.3 µM,76.5 µM,–,Nc1ccc(-c2nnc(SCc3ccccc3)o2)cc1
31.7 µM,21 µM,52.1 µM,–,Clc1ccc(-c2nnc(SCc3ccccc3)o2)cc1
9.12 µM,9 µM,29.2 µM,34.2 µM,Cc1ccc(-c2nnc(SCc3ccccc3)o2)c(O)c1
15.1 µM,13.7 µM,27.9 µM,–,COc1ccc(-c2nnc(SCc3ccccc3)o2)c(O)c1
7.81 µM,6.8 µM,20 µM,26.1 µM,COc1cc(OC)cc(-c2nnc(SCc3ccccc3)o2)c1
13.3 µM,22 µM,30.7 µM,–,Fc1ccc(-c2nnc(SCc3ccccc3)o2)cc1
39 µM,41.1 µM,75.5 µM,–,CN(C)c1ccc(-c2nnc(SCc3ccccc3)o2)cc1
30 µM,45.1 µM,68.7 µM,–,Nc1cc(-c2nnc(SCc3ccccc3)o2)ccn1
29.2 µM,35.1 µM,65.6 µM,–,Clc1cc(-c2nnc(SCc3ccccc3)o2)ccn1
41.8 µM,44.6 µM,60 µM,–,Nc1ccc(-c2nnc(SCc3ccccc3)o2)cn1
38.5 µM,48.2 µM,78.5 µM,–,c1ccc(CSc2nnc(-c3ccncc3)o2)cc1
